In brackets after ≈: the same amount, converted by molar mass. Activity calls are given as the source filed them. No cut-off for these calls is given here.
Test system: U2OS
Assay: Cytotoxicity against human U2OS cells
Format: cell-based
Settings: not given

SMILES | IC50
N#Cc1ccc(NC(=O)Nc2ccnc(C(F)(F)F)c2)cc1 | > 100 µM
O=C(Nc1ccnc(C(F)(F)F)c1)Nc1ccc2c(c1)OC(F)(F)O2 | > 100 µM
O=C(Nc1ccnc(C(F)(F)F)c1)Nc1ccc(F)c(C(F)(F)F)c1 | > 100 µM
N#Cc1ccc(NC(=O)Nc2ccc(F)c(C(F)(F)F)c2)cc1 | > 100 µM
O=C(Nc1ccnc(C(F)(F)F)c1)Nc1ccnc(C(F)(F)F)c1 | > 100 µM

Test system: Schistosoma mansoni
Assay: Antischistosomal activity against Schistosoma mansoni cercariae infected in NMRI mouse assessed as reduction in worm burden at 80 mg/kg, po administered as four consecutive dose via gavage measured after 21 days relative to control
Format: functional
Design: scale not given: the % may be the effect or the level left
Settings: not given
Summary of the method: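 Infected mice given four consecutive 80 mg/kg oral doses; efficacy read as worm burden reduction (%).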

SMILES | Activity
O=C(Nc1ccnc(C(F)(F)F)c1)Nc1ccc(F)c(C(F)(F)F)c1 | 53%

Test system: not listed separately
Assay: Plasma concentration in Swiss mouse at 100 mg/kg, po administered as single dose via gavage measured up to 48 hrs by LC-MS analysis
Format: ADME, organism-based
Settings: not given
Summary of the method: (§1)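 Single 100 mg/kg oral dose given to non-infected male Swiss outbred mice; plasma sampled over 48 h post-dose; n=2 mice per time point, mean values. AUC taken to last measured concentration.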

SMILES | concentration at 48 h
O=C(Nc1ccnc(C(F)(F)F)c1)Nc1ccc2c(c1)OC(F)(F)O2 | > 5 µM

Test system: Schistosoma mansoni
Assay: Antischistosomal activity against newly transformed stage of Schistosoma mansoni measured after 72 hrs by microscopic analysis
Format: functional, organism-based
Settings: not given
Summary of the method: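 Newly transformed schistosomula were first screened at 10 µM; compounds that killed them were then run as a concentration titration to derive IC50 values.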

SMILES | IC50
N#Cc1ccc(NC(=O)Nc2ccnc(C(F)(F)F)c2)cc1 | 1.9 µM
O=C(Nc1ccnc(C(F)(F)F)c1)Nc1ccc2c(c1)OC(F)(F)O2 | 1.3 µM
O=C(Nc1ccnc(C(F)(F)F)c1)Nc1ccc(F)c(C(F)(F)F)c1 | 0.74 µM
N#Cc1ccc(NC(=O)Nc2ccc(F)c(C(F)(F)F)c2)cc1 | 1.6 µM
O=C(Nc1ccnc(C(F)(F)F)c1)Nc1ccnc(C(F)(F)F)c1 | 2.4 µM

Test system: HEK293
Assay: Cytotoxicity against HEK293 cells
Format: cell-based
Settings: Homo sapiens

SMILES | IC50
N#Cc1ccc(NC(=O)Nc2ccnc(C(F)(F)F)c2)cc1 | > 100 µM
O=C(Nc1ccnc(C(F)(F)F)c1)Nc1ccc2c(c1)OC(F)(F)O2 | > 100 µM
O=C(Nc1ccnc(C(F)(F)F)c1)Nc1ccc(F)c(C(F)(F)F)c1 | > 100 µM
N#Cc1ccc(NC(=O)Nc2ccc(F)c(C(F)(F)F)c2)cc1 | > 100 µM
O=C(Nc1ccnc(C(F)(F)F)c1)Nc1ccnc(C(F)(F)F)c1 | > 100 µM

Test system: not listed separately
Assay: Kinetic solubility of the compound in 0.01M HCl at pH 2 by nephelometric method
Format: physicochemical
Settings: read-out: Kinetic_solubility
Summary of the method: (§2)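 DMSO stocks spiked into pH 6.5 phosphate buffer or 0.01 M HCl (approx. pH 2.0); nephelometry gave a solubility concentration range.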

SMILES | solubility kinetic
N#Cc1ccc(NC(=O)Nc2ccnc(C(F)(F)F)c2)cc1 | 1.6 to 3.1 µg/mL (≈ 5.22 to 10.1 µM)
O=C(Nc1ccnc(C(F)(F)F)c1)Nc1ccc2c(c1)OC(F)(F)O2 | 3.1 to 6.3 µg/mL (≈ 8.58 to 17.4 µM)
O=C(Nc1ccnc(C(F)(F)F)c1)Nc1ccc(F)c(C(F)(F)F)c1 | 3.1 to 6.3 µg/mL (≈ 8.44 to 17.2 µM)
N#Cc1ccc(NC(=O)Nc2ccc(F)c(C(F)(F)F)c2)cc1 | < 1.6 µg/mL
O=C(Nc1ccnc(C(F)(F)F)c1)Nc1ccnc(C(F)(F)F)c1 | 12.5 to 25 µg/mL (≈ 35.7 to 71.4 µM)

Test system: Schistosoma mansoni
Assay: Antischistosomal activity against adult stage of Schistosoma mansoni measured after 72 hrs by microscopic analysis
Format: functional, organism-based
Settings: not given

SMILES | IC50
N#Cc1ccc(NC(=O)Nc2ccnc(C(F)(F)F)c2)cc1 | 3.3 µM
O=C(Nc1ccnc(C(F)(F)F)c1)Nc1ccc2c(c1)OC(F)(F)O2 | 0.75 µM
O=C(Nc1ccnc(C(F)(F)F)c1)Nc1ccc(F)c(C(F)(F)F)c1 | 0.66 µM
N#Cc1ccc(NC(=O)Nc2ccc(F)c(C(F)(F)F)c2)cc1 | 0.94 µM
O=C(Nc1ccnc(C(F)(F)F)c1)Nc1ccnc(C(F)(F)F)c1 | 0.88 µM

Test system: Schistosoma mansoni
Assay: Antischistosomal activity against Schistosoma mansoni cercariae infected in NMRI mouse assessed as reduction in worm burden at 100 mg/kg, po administered as single dose via gavage measured after 21 days relative to control
Format: functional
Design: scale not given: the % may be the effect or the level left
Settings: not given
Summary of the method: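 Infected mice given a single 100 mg/kg oral dose; efficacy read as worm burden reduction (%).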

SMILES | Activity
N#Cc1ccc(NC(=O)Nc2ccnc(C(F)(F)F)c2)cc1 | 1.6%
O=C(Nc1ccnc(C(F)(F)F)c1)Nc1ccc2c(c1)OC(F)(F)O2 | 2.1%
O=C(Nc1ccnc(C(F)(F)F)c1)Nc1ccc(F)c(C(F)(F)F)c1 | 50%
N#Cc1ccc(NC(=O)Nc2ccc(F)c(C(F)(F)F)c2)cc1 | 37%
O=C(Nc1ccnc(C(F)(F)F)c1)Nc1ccnc(C(F)(F)F)c1 | 20%

Test system: not listed separately
Assay: Tmax in Swiss mouse at 100 mg/kg, po administered as single dose via gavage by LC-MS analysis
Format: ADME, organism-based
Settings: in vivo
Summary of the method: as §1

SMILES | Tmax
N#Cc1ccc(NC(=O)Nc2ccnc(C(F)(F)F)c2)cc1 | 2 h
O=C(Nc1ccnc(C(F)(F)F)c1)Nc1ccc(F)c(C(F)(F)F)c1 | 7.5 h
N#Cc1ccc(NC(=O)Nc2ccc(F)c(C(F)(F)F)c2)cc1 | 4 h
O=C(Nc1ccnc(C(F)(F)F)c1)Nc1ccnc(C(F)(F)F)c1 | 4 h

Test system: not listed separately
Assay: Kinetic solubility of the compound in phosphate buffer at pH 6.5 by nephelometric method
Format: physicochemical
Settings: read-out: Kinetic_solubility
Summary of the method: as §2

SMILES | solubility kinetic
N#Cc1ccc(NC(=O)Nc2ccnc(C(F)(F)F)c2)cc1 | 1.6 to 3.1 µg/mL (≈ 5.22 to 10.1 µM)
O=C(Nc1ccnc(C(F)(F)F)c1)Nc1ccc2c(c1)OC(F)(F)O2 | 3.1 to 6.3 µg/mL (≈ 8.58 to 17.4 µM)
O=C(Nc1ccnc(C(F)(F)F)c1)Nc1ccc(F)c(C(F)(F)F)c1 | 3.1 to 6.3 µg/mL (≈ 8.44 to 17.2 µM)
N#Cc1ccc(NC(=O)Nc2ccc(F)c(C(F)(F)F)c2)cc1 | < 1.6 µg/mL
O=C(Nc1ccnc(C(F)(F)F)c1)Nc1ccnc(C(F)(F)F)c1 | 12.5 to 25 µg/mL (≈ 35.7 to 71.4 µM)

Test system: Schistosoma mansoni
Assay: Antischistosomal activity against newly transformed stage of Schistosoma mansoni assessed as parasite death at 10 uM
Format: functional, organism-based
Settings: not given
Summary of the method: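 Newly transformed schistosomula exposed at 10 µM as a screen for killing; active compounds then titrated to give IC50.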

SMILES | Activity
N#Cc1ccc(NC(=O)Nc2ccnc(C(F)(F)F)c2)cc1 | Active
O=C(Nc1ccnc(C(F)(F)F)c1)Nc1ccc2c(c1)OC(F)(F)O2 | Active
O=C(Nc1ccnc(C(F)(F)F)c1)Nc1ccc(F)c(C(F)(F)F)c1 | Active
N#Cc1ccc(NC(=O)Nc2ccc(F)c(C(F)(F)F)c2)cc1 | Active
O=C(Nc1ccnc(C(F)(F)F)c1)Nc1ccnc(C(F)(F)F)c1 | Active

Test system: not listed separately
Assay: Cytotoxicity against human HC04 cells
Format: cell-based
Settings: not given

SMILES | IC50
N#Cc1ccc(NC(=O)Nc2ccnc(C(F)(F)F)c2)cc1 | > 100 µM
O=C(Nc1ccnc(C(F)(F)F)c1)Nc1ccc2c(c1)OC(F)(F)O2 | > 100 µM
O=C(Nc1ccnc(C(F)(F)F)c1)Nc1ccc(F)c(C(F)(F)F)c1 | > 100 µM
N#Cc1ccc(NC(=O)Nc2ccc(F)c(C(F)(F)F)c2)cc1 | > 100 µM
O=C(Nc1ccnc(C(F)(F)F)c1)Nc1ccnc(C(F)(F)F)c1 | > 100 µM

Test system: not listed separately
Assay: AUC (0 to last) in Swiss mouse at 100 mg/kg, po administered as single dose via gavage by LC-MS analysis
Format: ADME, organism-based
Design: dose 100 mg/kg, time 0 - last, route oral
Settings: in vivo
Summary of the method: as §1

SMILES | AUC(0-t)
N#Cc1ccc(NC(=O)Nc2ccnc(C(F)(F)F)c2)cc1 | 175 µM·h
O=C(Nc1ccnc(C(F)(F)F)c1)Nc1ccc2c(c1)OC(F)(F)O2 | 2270 µM·h
O=C(Nc1ccnc(C(F)(F)F)c1)Nc1ccc(F)c(C(F)(F)F)c1 | 1490 µM·h
N#Cc1ccc(NC(=O)Nc2ccc(F)c(C(F)(F)F)c2)cc1 | 216 µM·h
O=C(Nc1ccnc(C(F)(F)F)c1)Nc1ccnc(C(F)(F)F)c1 | 953 µM·h

Test system: not listed separately
Assay: Half-life in Swiss mouse at 100 mg/kg, po administered as single dose via gavage by LC-MS analysis
Format: ADME, organism-based
Settings: in vivo
Summary of the method: as §1

SMILES | half-life
N#Cc1ccc(NC(=O)Nc2ccnc(C(F)(F)F)c2)cc1 | 2.3 h
O=C(Nc1ccnc(C(F)(F)F)c1)Nc1ccc(F)c(C(F)(F)F)c1 | 18 h
N#Cc1ccc(NC(=O)Nc2ccc(F)c(C(F)(F)F)c2)cc1 | 2.7 h
O=C(Nc1ccnc(C(F)(F)F)c1)Nc1ccnc(C(F)(F)F)c1 | 10 h

Test system: HFF
Assay: Cytotoxicity against HFF
Format: cell-based
Settings: Homo sapiens

SMILES | IC50
N#Cc1ccc(NC(=O)Nc2ccnc(C(F)(F)F)c2)cc1 | > 100 µM
O=C(Nc1ccnc(C(F)(F)F)c1)Nc1ccc2c(c1)OC(F)(F)O2 | 80 µM
O=C(Nc1ccnc(C(F)(F)F)c1)Nc1ccc(F)c(C(F)(F)F)c1 | 71 µM
N#Cc1ccc(NC(=O)Nc2ccc(F)c(C(F)(F)F)c2)cc1 | 60 µM
O=C(Nc1ccnc(C(F)(F)F)c1)Nc1ccnc(C(F)(F)F)c1 | > 100 µM

Test system: not listed separately
Assay: Cmax in Swiss mouse at 100 mg/kg, po administered as single dose via gavage by LC-MS analysis
Format: ADME, organism-based
Design: dose 100 mg/kg, route oral
Settings: in vivo
Summary of the method: as §1

SMILES | Cmax
N#Cc1ccc(NC(=O)Nc2ccnc(C(F)(F)F)c2)cc1 | 20 µM
O=C(Nc1ccnc(C(F)(F)F)c1)Nc1ccc2c(c1)OC(F)(F)O2 | 55 µM
O=C(Nc1ccnc(C(F)(F)F)c1)Nc1ccc(F)c(C(F)(F)F)c1 | 56 µM
N#Cc1ccc(NC(=O)Nc2ccc(F)c(C(F)(F)F)c2)cc1 | 31 µM
O=C(Nc1ccnc(C(F)(F)F)c1)Nc1ccnc(C(F)(F)F)c1 | 40 µM

Test system: not listed separately
Assay: Octanol-[…] partition coefficient, log D of the compound at pH 7.4 by RP-HPLC method
Settings: not given

SMILES | chromatographic logD
N#Cc1ccc(NC(=O)Nc2ccnc(C(F)(F)F)c2)cc1 | 3
O=C(Nc1ccnc(C(F)(F)F)c1)Nc1ccc2c(c1)OC(F)(F)O2 | 3.7
O=C(Nc1ccnc(C(F)(F)F)c1)Nc1ccc(F)c(C(F)(F)F)c1 | 3.8
N#Cc1ccc(NC(=O)Nc2ccc(F)c(C(F)(F)F)c2)cc1 | 3.8
O=C(Nc1ccnc(C(F)(F)F)c1)Nc1ccnc(C(F)(F)F)c1 | 3

Test system: not listed separately
Assay: Intrinsic clearance in human liver microsomes assessed per mg protein after 60 mins in presence of NADPH generating system
Format: ADME, microsome
Settings: 1 h

SMILES | CLH
N#Cc1ccc(NC(=O)Nc2ccnc(C(F)(F)F)c2)cc1 | < 7 µL/min/mg
O=C(Nc1ccnc(C(F)(F)F)c1)Nc1ccc2c(c1)OC(F)(F)O2 | < 7 µL/min/mg
O=C(Nc1ccnc(C(F)(F)F)c1)Nc1ccc(F)c(C(F)(F)F)c1 | < 7 µL/min/mg
N#Cc1ccc(NC(=O)Nc2ccc(F)c(C(F)(F)F)c2)cc1 | < 7 µL/min/mg
O=C(Nc1ccnc(C(F)(F)F)c1)Nc1ccnc(C(F)(F)F)c1 | < 7 µL/min/mg

Test system: not listed separately
Assay: Intrinsic clearance in mouse liver microsomes assessed per mg protein after 60 mins in presence of NADPH generating system
Format: ADME, microsome
Settings: 1 h

SMILES | CLH
N#Cc1ccc(NC(=O)Nc2ccnc(C(F)(F)F)c2)cc1 | < 7 µL/min/mg
O=C(Nc1ccnc(C(F)(F)F)c1)Nc1ccc2c(c1)OC(F)(F)O2 | 16 µL/min/mg
O=C(Nc1ccnc(C(F)(F)F)c1)Nc1ccc(F)c(C(F)(F)F)c1 | < 7 µL/min/mg
N#Cc1ccc(NC(=O)Nc2ccc(F)c(C(F)(F)F)c2)cc1 | 12 µL/min/mg
O=C(Nc1ccnc(C(F)(F)F)c1)Nc1ccnc(C(F)(F)F)c1 | < 7 µL/min/mg

Test system: not listed separately
Assay: Drug uptake in Swiss mouse plasma at 100 mg/kg, po administered as single dose via gavage measured after 4 to 48 hrs by LC-MS analysis
Format: ADME, organism-based
Settings: in vivo
Summary of the method: as §1

SMILES | Drug uptake
O=C(Nc1ccnc(C(F)(F)F)c1)Nc1ccc(F)c(C(F)(F)F)c1 | Active
O=C(Nc1ccnc(C(F)(F)F)c1)Nc1ccnc(C(F)(F)F)c1 | Active

Reference: ChEMBL document CHEMBL4184124, “Progress in antischistosomal N,N'-diaryl urea SAR” (Bioorg Med Chem Lett, 2018)
